Measured values reported in ChEMBL document CHEMBL1641461, “Azaindoles as potent CRTH2 receptor antagonists” (Bioorg Med Chem Lett, 2011).

How the values were obtained:
[1] = biological target: T1, Prostaglandin D2 receptor 2 (Homo sapiens, UniProt Q9Y5Y4); experiment: Displacement of radioligand from human CRTH2 expressed in HEK293 cells by competitive binding assay; type: cell-based
T1 sequence (Q9Y5Y4 whole entry): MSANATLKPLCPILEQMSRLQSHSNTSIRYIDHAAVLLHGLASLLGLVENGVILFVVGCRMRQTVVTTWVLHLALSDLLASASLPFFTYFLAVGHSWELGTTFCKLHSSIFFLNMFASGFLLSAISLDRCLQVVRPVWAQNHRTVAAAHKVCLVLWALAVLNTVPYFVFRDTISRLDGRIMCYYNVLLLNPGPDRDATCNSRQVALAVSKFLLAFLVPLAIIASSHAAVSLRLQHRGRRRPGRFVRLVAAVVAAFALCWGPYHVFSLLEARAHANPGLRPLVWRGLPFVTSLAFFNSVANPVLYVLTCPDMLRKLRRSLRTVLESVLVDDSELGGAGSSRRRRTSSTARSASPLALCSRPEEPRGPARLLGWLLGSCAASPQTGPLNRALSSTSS
Method in brief: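 Radioligand competition binding on membranes from HEK293 (EBNA) cells stably expressing hCRTH2, in 10 mM HEPES/KOH. Mean of two or more experiments.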

Thromboxane A2 receptor = biological target: T2, Thromboxane A2 receptor (Homo sapiens, UniProt P21731); experiment: Displacement of radioligand from prostanoid TP receptor expressed in HEK293 cells by competitive binding assay; type: cell-based
T2 sequence (P21731 whole entry): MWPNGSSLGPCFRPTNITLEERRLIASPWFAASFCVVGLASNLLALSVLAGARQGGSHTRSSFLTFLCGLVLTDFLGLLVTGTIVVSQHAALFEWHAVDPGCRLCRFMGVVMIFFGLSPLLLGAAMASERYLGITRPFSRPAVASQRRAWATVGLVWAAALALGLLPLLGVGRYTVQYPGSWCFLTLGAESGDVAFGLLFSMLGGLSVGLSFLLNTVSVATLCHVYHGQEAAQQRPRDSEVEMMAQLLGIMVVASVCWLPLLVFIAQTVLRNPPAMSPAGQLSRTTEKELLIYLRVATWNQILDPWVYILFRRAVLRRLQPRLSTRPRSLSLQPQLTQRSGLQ

[2] = biological target: T3, Prostaglandin D2 receptor (Homo sapiens, UniProt Q13258); experiment: Displacement of radioligand from prostanoid DP receptor expressed in HEK293 cells by competitive binding assay; type: cell-based
T3 sequence (Q13258 whole entry): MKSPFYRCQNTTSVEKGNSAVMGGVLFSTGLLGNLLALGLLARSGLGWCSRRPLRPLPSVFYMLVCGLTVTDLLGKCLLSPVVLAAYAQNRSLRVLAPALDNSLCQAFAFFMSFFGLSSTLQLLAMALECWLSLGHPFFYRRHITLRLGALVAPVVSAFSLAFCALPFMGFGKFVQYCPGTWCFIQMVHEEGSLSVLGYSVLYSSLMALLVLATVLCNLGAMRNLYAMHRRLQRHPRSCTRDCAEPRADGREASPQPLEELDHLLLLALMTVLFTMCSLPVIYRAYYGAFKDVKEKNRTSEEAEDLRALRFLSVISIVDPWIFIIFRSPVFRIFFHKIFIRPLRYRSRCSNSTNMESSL

[3] = biological target: T1, Prostaglandin D2 receptor 2; experiment: Antagonist activity at human CRTH2 expressed in HEK293 cells assessed as inhibition of forskolin-induced increase intracellular [125I]cAMP level by scintillation proximity assay; type: functional, cell-based
Method in brief: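 Intracellular cAMP measured by ¹²⁵I-cAMP scintillation proximity assay in Hank's balanced salt solution with 25 mM HEPES and forskolin. Values are the mean of two or more experiments.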

[4] = Volume of distribution in Sprague-Dawley rat at 5 mg/kg, po and 1 mg/kg, iv; type: ADME, organism-based; settings: in vivo
Method in brief: (§1)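 Rats dosed PO at 5 mg/kg (5 mL/kg) in 0.5% methocel and IV at 1 mg/kg (1 mL/kg) in 60% PEG 200; n = 2.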

[5] = Bioavailability in Sprague-Dawley rat at 5 mg/kg, po and 1 mg/kg, iv; type: ADME, organism-based; settings: in vivo; method in brief: as §1
Cytochrome P450 2C9 = Cytochrome P450 2C9 (Homo sapiens, UniProt P11712); experiment: Inhibition of CYP2C9; type: ADME
Method in brief: (§2)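 CYP2C9 and CYP3A4 inhibition IC50 values, averaged over at least two experiments.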

[6] = Clearance in Sprague-Dawley rat at 5 mg/kg, po and 1 mg/kg, iv; type: ADME, organism-based; settings: in vivo; method in brief: as §1
[7] = Half life in Sprague-Dawley rat at 5 mg/kg, po and 1 mg/kg, iv; type: ADME, organism-based; settings: in vivo; method in brief: as §1
Cytochrome P450 3A4 = Cytochrome P450 3A4 (Homo sapiens, UniProt P08684); experiment: Inhibition of CYP3A4; type: ADME; method in brief: as §2
Rattus norvegicus = experiment: (§3) Bioavailability in Sprague-Dawley rat at 1 mg/kg, iv; type: ADME, organism-based; settings: in vivo
[8] = as §3; type: ADME, organism-based; settings: Sprague-Dawley, in vivo

Sequence of Cytochrome P450 3A4 (P08684 whole entry): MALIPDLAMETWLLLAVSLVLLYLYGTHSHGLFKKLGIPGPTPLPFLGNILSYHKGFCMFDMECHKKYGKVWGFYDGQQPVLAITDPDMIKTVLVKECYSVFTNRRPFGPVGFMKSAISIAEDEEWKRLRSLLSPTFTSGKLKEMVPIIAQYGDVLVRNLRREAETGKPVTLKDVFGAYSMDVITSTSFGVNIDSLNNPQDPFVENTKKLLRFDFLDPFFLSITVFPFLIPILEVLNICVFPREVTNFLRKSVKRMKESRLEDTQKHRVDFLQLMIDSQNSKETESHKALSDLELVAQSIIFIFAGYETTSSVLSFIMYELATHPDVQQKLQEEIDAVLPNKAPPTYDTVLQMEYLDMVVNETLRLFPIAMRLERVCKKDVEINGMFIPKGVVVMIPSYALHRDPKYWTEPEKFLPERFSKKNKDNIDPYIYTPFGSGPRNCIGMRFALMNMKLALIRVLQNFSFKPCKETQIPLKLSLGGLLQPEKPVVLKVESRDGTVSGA
Sequence of Cytochrome P450 2C9 (P11712 whole entry): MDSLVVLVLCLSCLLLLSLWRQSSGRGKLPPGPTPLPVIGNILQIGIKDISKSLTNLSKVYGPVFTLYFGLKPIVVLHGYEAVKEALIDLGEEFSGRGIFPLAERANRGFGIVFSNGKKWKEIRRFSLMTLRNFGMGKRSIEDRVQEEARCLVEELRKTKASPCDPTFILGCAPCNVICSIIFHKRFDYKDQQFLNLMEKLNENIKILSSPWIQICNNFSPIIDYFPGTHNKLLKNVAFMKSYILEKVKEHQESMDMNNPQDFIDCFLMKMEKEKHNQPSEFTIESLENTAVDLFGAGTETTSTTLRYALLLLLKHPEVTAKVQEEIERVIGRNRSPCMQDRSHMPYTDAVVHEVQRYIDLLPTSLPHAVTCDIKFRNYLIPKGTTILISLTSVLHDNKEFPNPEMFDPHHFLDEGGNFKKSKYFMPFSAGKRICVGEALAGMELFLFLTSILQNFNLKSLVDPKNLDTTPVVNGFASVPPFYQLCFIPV

In the case of `CN([C@@H]1CCc2c(CC(=O)O)c3cnccc3n2C1)S(=O)(=O)c1ccc(F)cc1`, the Ki [1] is reported as 6.72 µM, the Ki (Thromboxane A2 receptor) is reported as over 6.8 µM and the Ki [2] is reported as over 3.4 µM.

`CN([C@@H]1CCc2c(CC(=O)O)c3ccncc3n2C1)S(=O)(=O)c1ccc(F)cc1` gave a Ki [1] of 0.139 µM, a Ki (Thromboxane A2 receptor) of over 22 µM and a Ki [2] of over 12 µM. It also gave an IC50 [3] of 0.351 µM.

Work on `CN([C@@H]1CCc2c(CC(=O)O)c3cccnc3n2C1)S(=O)(=O)c1ccc(F)cc1` yielded a Vd [4] of 0.23 L/kg, a bioavailability [5] of 50% and an IC50 (Cytochrome P450 2C9) of over 50 µM. The Ki [1] was 0.0033 µM, the Ki (Thromboxane A2 receptor) was over 22 µM and the clearance [6] was 0.4 mL/min/kg. It also gave a Ki [2] of over 47 µM, a half-life [7] of 7.5 h and an IC50 (Cytochrome P450 3A4) of over 50 µM. The IC50 [3] was 0.0034 µM.

Compound `CN([C@@H]1CCc2c(CC(=O)O)c3ccc(Cl)nc3n2C1)S(=O)(=O)c1ccc(F)cc1` has a Ki [1] of 0.0018 µM, a Ki (Thromboxane A2 receptor) of over 27 µM and a Ki [2] of over 18 µM. It also gave an IC50 [3] of 0.0032 µM.

Work on `CN([C@@H]1CCc2c(CC(=O)O)c3ccc(-c4ccc(F)cc4)nc3n2C1)S(=O)(=O)c1ccc(F)cc1` yielded a Ki [1] of 0.0019 µM, a Ki (Thromboxane A2 receptor) of over 1 µM and a Ki [2] of over 3.8 µM. For the same compound, the IC50 [3] was 0.0036 µM.

For `C[C@@H](C(=O)N(C)[C@@H]1CCc2c(CC(=O)O)c3cccnc3n2C1)c1ccc(F)cc1`, the Vd [4] was 0.67 L/kg, the bioavailability [5] was 84% and the IC50 (Cytochrome P450 2C9) was over 50 µM. It also gave a Ki [1] of 0.0034 µM, a Ki (Thromboxane A2 receptor) of over 71 µM and a clearance [6] of 3.6 mL/min/kg. For the same compound, the Ki [2] was over 38 µM, the half-life [7] was 4 h and the IC50 (Cytochrome P450 3A4) was over 50 µM. For the same compound, the IC50 [3] was 0.0057 µM.

For `C[C@H](C(=O)N(C)[C@@H]1CCc2c(CC(=O)O)c3cccnc3n2C1)c1ccc(F)cc1`, the Ki [1] was 0.0211 µM, the Ki (Thromboxane A2 receptor) was over 22 µM and the Ki [2] was over 12 µM. It also gave an IC50 [3] of 0.0738 µM.

With `CN(C(=O)C(C)(C)c1ccc(F)cc1)[C@@H]1CCc2c(CC(=O)O)c3cccnc3n2C1` the Vd [4] was 1.54 L/kg, the F (Rattus norvegicus) was 156% and the Ki [1] was 0.0047 µM. It also gave a Ki (Thromboxane A2 receptor) of over 21 µM, a clearance [6] of 21 mL/min/kg and a Ki [2] of over 10 µM. The half-life [7] was 1.9 h and the IC50 [3] was 0.0035 µM.

Work on `CN(C(=O)C1(c2ccc(F)cc2)CC1)[C@@H]1CCc2c(CC(=O)O)c3cccnc3n2C1` yielded a Vd [4] of 2.2 L/kg, a bioavailability [5] of 63% and a Ki [1] of 0.0036 µM. The Ki (Thromboxane A2 receptor) was over 6.8 µM, the clearance [6] was 12 mL/min/kg and the Ki [2] was over 3.7 µM. It also gave a half-life [7] of 3.1 h and an IC50 [3] of 0.0075 µM.

For `CN(C(=O)C1(c2ccc(F)cc2)CC1(C)C)[C@@H]1CCc2c(CC(=O)O)c3cccnc3n2C1` (stereo partly specified), the Ki [1] was 0.0051 µM, the Ki (Thromboxane A2 receptor) was over 7.2 µM and the Ki [2] was over 4 µM. It also gave an IC50 [3] of 0.0044 µM.

Work on `CN(C(=O)C1(c2ccc(F)cc2)CCC1)[C@@H]1CCc2c(CC(=O)O)c3cccnc3n2C1` yielded a Vd [4] of 4.58 L/kg, a bioavailability [5] of 20% and a Ki [1] of 0.0034 µM. For the same compound, the Ki (Thromboxane A2 receptor) was over 7.2 µM, the clearance [6] was 28 mL/min/kg and the Ki [2] was over 4 µM. The half-life [7] was 2.1 h and the IC50 [3] was 0.0047 µM.

With `CN(C(=O)C1(c2ccc(F)cc2)CCCC1)[C@@H]1CCc2c(CC(=O)O)c3cccnc3n2C1` the Vd [4] was 1.72 L/kg, the bioavailability [5] was 38% and the Ki [1] was 0.0039 µM. For the same compound, the Ki (Thromboxane A2 receptor) was over 7.2 µM, the clearance [6] was 18 mL/min/kg and the Ki [2] was over 4 µM. For the same compound, the half-life [7] was 11.6 h and the IC50 [3] was 0.0045 µM.

`CN(C(=O)C1(c2ccc(F)cc2)CCOCC1)[C@@H]1CCc2c(CC(=O)O)c3cccnc3n2C1` gave a Ki [1] of 0.0115 µM, a Ki (Thromboxane A2 receptor) of over 7.2 µM and a Ki [2] of over 4 µM. The IC50 [3] was 0.007 µM.

In the case of `CN([C@@H]1CCc2c(CC(=O)O)c3ncccc3n2C1)S(=O)(=O)c1ccc(F)cc1`, the Ki [1] is reported as 7.19 µM, the Ki (Thromboxane A2 receptor) is reported as over 7 µM and the Ki [2] is reported as over 1.3 µM.

For `CN([C@@H]1CCc2c(CC(=O)O)c3ccccc3n2C1)S(=O)(=O)c1ccc(F)cc1` [MK-7246], the Vd [4] was 1.15 L/kg, the bioavailability [8] was 138% and the clearance [6] was 3.9 mL/min/kg. It also gave a half-life [7] of 4.1 h.
